Data taken from ChEMBL document CHEMBL3997769, “Discovery and preclinical evaluation of 7-benzyl-N-(substituted)-pyrrolo[3,2-d]pyrimidin-4-amines as single agents with microtubule targeting effects along with triple-acting angiokinase inhibition as antitumor agents” (Bioorg Med Chem, 2017).
Calls of active or inactive are those of the source. The rule behind the calls is not given here.

What was measured:
MOLT-4 = assay: Growth inhibition of human MOLT4 cells incubated for 48 hrs by sulforhodamine B assay; format: functional; settings: MOLT-4, 48 h
A498 = assay: Growth inhibition of human A498 cells incubated for 48 hrs by sulforhodamine B assay; format: functional; settings: A498, 48 h
MDA-MB-468 = assay: Growth inhibition of human MDA-MB-468 cells incubated for 48 hrs by sulforhodamine B assay; format: functional; settings: MDA-MB-468, 48 h
SN12C = assay: Growth inhibition of human SN12C cells incubated for 48 hrs by sulforhodamine B assay; format: functional
NCI-H522 = assay: Growth inhibition of human NCI-H522 cells incubated for 48 hrs by sulforhodamine B assay; format: functional; settings: NCI-H522, 48 h
SF-295 = assay: Growth inhibition of human SF295 cells incubated for 48 hrs by sulforhodamine B assay; format: functional; settings: SF-295, 48 h
4T1 = assay: Antitumor activity against luciferase/GFP-tagged mouse 4T1 cells implanted in Balb/CJ mouse assessed as reduction in primary tumor growth at 50 mg/kg, ip administered three times in a week; format: functional, organism-based
HCT-116 = assay: Growth inhibition of human HCT116 cells incubated for 48 hrs by sulforhodamine B assay; format: functional; settings: HCT-116, 48 h
OVCAR-5 = assay: Growth inhibition of human OVCAR5 cells incubated for 48 hrs by sulforhodamine B assay; format: functional; settings: OVCAR-5, 48 h
CAKI-1 = assay: Growth inhibition of human Caki1 cells incubated for 48 hrs by sulforhodamine B assay; format: functional; settings: CAKI-1, 48 h
Bos taurus = species: Bos taurus; assay: Displacement of [3H]colchicine from bovine brain tubulin at 1 uM measured after 10 mins by liquid scintillation counting method relative to control
NCI-H23 = assay: Growth inhibition of human NCI-H23 cells incubated for 48 hrs by sulforhodamine B assay; format: functional; settings: NCI-H23, 48 h
SK-MEL-28 = assay: Growth inhibition of human SK-MEL-28 cells incubated for 48 hrs by sulforhodamine B assay; format: functional; settings: SK-MEL-28, 48 h
SK-OV-3 = assay: Growth inhibition of human SKOV3 cells incubated for 48 hrs by sulforhodamine B assay; format: functional; settings: SK-OV-3, 48 h
SR = assay: Growth inhibition of human SR cells incubated for 48 hrs by sulforhodamine B assay; format: functional
A-431 = assay: Cytotoxicity against human A431 cells; format: functional, cell-based
MCF7 = assay: Growth inhibition of human MCF7 cells incubated for 48 hrs by sulforhodamine B assay; format: functional; settings: MCF7, 48 h
NCI-H460 = assay: Growth inhibition of human NCI-H460 cells incubated for 48 hrs by sulforhodamine B assay; format: functional; settings: NCI-H460, 48 h
Mus musculus [1] = assay: Toxicity in Balb/cJ mouse assessed as body weight loss administered three times weekly measured every 2 days during compound dosing; settings: in vivo, 48 h
Outline: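 Female BALB/cJ mice, 8 weeks old, bearing orthotopic 4T1-Luc2-GFP allografts (7,500 cells implanted in mammary fat pad #4). Dosing began one week after implantation: intraperitoneal, three times weekly, in 5% Pharmasolve plus 5% Solutol HS in normal saline. Body weight reported as percent change at day 40 versus starting weight, with n = 9–10 and one-way ANOVA against untreated controls.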

SNB-75 = assay: Growth inhibition of human SNB75 cells incubated for 48 hrs by sulforhodamine B assay; format: functional; settings: SNB-75, 48 h
SF-268 = assay: Growth inhibition of human SF268 cells incubated for 48 hrs by sulforhodamine B assay; format: functional; settings: SF-268, 48 h
HeLa = assay: Growth inhibition of human HeLa cells measured after 96 hrs by sulforhodamine B assay; format: functional, cell-based
Outline: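 Exposed 96 h to varying compound concentrations in 0.5% DMSO. Cell protein measured by sulforhodamine B; IC50 = concentration halving the increase in cell protein versus untreated cultures.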

NCI/ADR-RES = assay: Growth inhibition of human NCI/ADR-RES cells incubated for 48 hrs by sulforhodamine B assay; format: functional
A549 = assay: Growth inhibition of human A549/ATCC cells incubated for 48 hrs by sulforhodamine B assay; format: functional; settings: A549, 48 h
Malme-3M = assay: Growth inhibition of human MALME-3M cells incubated for 48 hrs by sulforhodamine B assay; format: functional
SNB-19 = assay: Growth inhibition of human SNB19 cells incubated for 48 hrs by sulforhodamine B assay; format: functional; settings: SNB-19, 48 h
M14 = assay: Growth inhibition of human M14 cells incubated for 48 hrs by sulforhodamine B assay; format: functional; settings: M14, 48 h
HOP-62 = assay: Growth inhibition of human HOP62 cells incubated for 48 hrs by sulforhodamine B assay; format: functional; settings: HOP-62, 48 h
Mus musculus [2] = assay: Toxicity in Balb/cJ mouse implanted with luciferase/GFP-tagged mouse 4T1 cells assessed as body weight change at 50 mg/kg, ip administered three times weekly measured at day 40 post dose; format: organism-based; settings: in vivo
NCI-H226 = assay: Growth inhibition of human NCI-H226 cells incubated for 48 hrs by sulforhodamine B assay; format: functional; settings: NCI-H226, 48 h
KM12 = assay: Growth inhibition of human KM12 cells incubated for 48 hrs by sulforhodamine B assay; format: functional; settings: KM12, 48 h
CCRF-CEM = assay: Growth inhibition of human CCRF-CEM cells incubated for 48 hrs by sulforhodamine B assay; format: functional
SK-MEL-5 = assay: Growth inhibition of human SK-MEL-5 cells incubated for 48 hrs by sulforhodamine B assay; format: functional; settings: SK-MEL-5, 48 h
UO-31 = assay: Growth inhibition of human UO31 cells incubated for 48 hrs by sulforhodamine B assay; format: functional; settings: UO-31, 48 h
SK-MEL-2 = assay: Growth inhibition of human SK-MEL-2 cells incubated for 48 hrs by sulforhodamine B assay; format: functional; settings: SK-MEL-2, 48 h
UACC-62 = assay: Growth inhibition of human UACC62 cells incubated for 48 hrs by sulforhodamine B assay; format: functional; settings: UACC-62, 48 h
HT-29 = assay: Growth inhibition of human HT-29 cells incubated for 48 hrs by sulforhodamine B assay; format: functional; settings: HT-29, 48 h
786-0 = assay: Growth inhibition of human 786-0 cells incubated for 48 hrs by sulforhodamine B assay; format: functional; settings: 786-0, 48 h
HCT-15 = assay: Growth inhibition of human HCT15 cells incubated for 48 hrs by sulforhodamine B assay; format: functional; settings: HCT-15, 48 h
Chorioallantoic membrane = assay: Antiangiogenic activity in Leghorn chicken egg chorioallantoic membrane assessed as inhibition of human VEGF-165/bFGF-induced blood vessels formation measured after 40 hrs by microscopic method; format: functional, tissue-based; settings: Gallus gallus
DU-145 = assay: Growth inhibition of human DU145 cells incubated for 48 hrs by sulforhodamine B assay; format: functional; settings: DU-145, 48 h
HOP-92 = assay: Growth inhibition of human HOP92 cells incubated for 48 hrs by sulforhodamine B assay; format: functional; settings: HOP-92, 48 h
SF-539 = assay: Growth inhibition of human SF539 cells incubated for 48 hrs by sulforhodamine B assay; format: functional; settings: SF-539, 48 h
[3] = Solubility of the compound in water; format: physicochemical; settings: buffer
IGROV-1 = assay: Growth inhibition of human IGROV1 cells incubated for 48 hrs by sulforhodamine B assay; format: functional; settings: IGROV-1, 48 h

COc1ccc(N(C)c2nc(C)nc3c(Cc4ccccc4)cn(C)c23)cc1.Cl
GI50 (MOLT-4): 50.8 nM
GI50 (A498): 20.2 nM
GI50 (MDA-MB-468): 30.1 nM
GI50 (SN12C): 88.7 nM
GI50 (NCI-H522): 23.9 nM
GI50 (SF-295): 30.4 nM
Activity (4T1): Active
GI50 (HCT-116): 35 nM
GI50 (OVCAR-5): 269 nM
GI50 (CAKI-1): 56.6 nM
inhibition (Bos taurus): 73%
GI50 (NCI-H23): 45.8 nM
GI50 (SK-MEL-28): 48.7 nM
GI50 (SK-OV-3): 45.4 nM
GI50 (SR): 33.8 nM
IC50 (A-431): 1200 nM
GI50 (MCF7): 33.3 nM
GI50 (NCI-H460): 38.7 nM
MTD (Mus musculus [1]): 50 mg/kg
GI50 (SNB-75): 27.8 nM
GI50 (SF-268): 350 nM
IC50 (HeLa): 14 nM
GI50 (NCI/ADR-RES): 32.8 nM
GI50 (A549): 44 nM
GI50 (Malme-3M): 17.7 nM
GI50 (SNB-19): 54.7 nM
GI50 (M14): 29.5 nM
GI50 (HOP-62): 47.8 nM
Activity (Mus musculus [2]): Non-Toxic
GI50 (NCI-H226): 304 nM
GI50 (KM12): 44.5 nM
GI50 (CCRF-CEM): 33.5 nM
GI50 (SK-MEL-5): 54.2 nM
GI50 (UO-31): 209 nM
GI50 (SK-MEL-2): 28.6 nM
GI50 (UACC-62): 475 nM
GI50 (HT-29): 35.1 nM
GI50 (786-0): 93.2 nM
GI50 (HCT-15): 38.1 nM
IC50 (Chorioallantoic membrane): 2200 nM
GI50 (DU-145): 44.4 nM
GI50 (HOP-92): 47.1 nM
GI50 (SF-539): 25.4 nM
solubility [3]: Soluble
GI50 (IGROV-1): 95.8 nM
